# Reference: publication PMC5924903 (Proceedings of the National Academy of Sciences of the …, 2018)
# Peptide text beside a SMILES is read from it.
# Test system: HsNAA10
# Assay: Nt acetyltransferase inhibitor assay
# Format: biochemical
# Details: Ki panel of human NATs
# How it was run: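 In vitro Nt-acetylation assay on purified human NAT enzymes. IC50 values were determined for NAA80. Ki values for the bisubstrate inhibitor were determined across a panel of human NATs. Each reaction was run at least three times, in triplicate. Errors are given as SD.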
smiles,measurement,value
CC[C@H](C)[C@H](NC(=O)[C@H](CC(=O)O)NC(=O)[C@H](CC(=O)O)NC(=O)[C@H](CC(=O)O)NC(=O)CSCCNC(=O)CCNC(=O)[C@H](O)C(C)(C)COP(=O)(O)OP(=O)(O)OC[C@H]1O[C@@H](n2cnc3c(N)ncnc32)[C@H](O)[C@@H]1OP(=O)(O)O)C(N)=O [CoA-Ac-DDDI-NH2] (HELM PEPTIDE1{[CC(C)(COP(=O)(O)OP(=O)(O)OC[C@H]1O[C@@H](n2cnc3c(N)ncnc32)[C@H](O)[C@@H]1OP(=O)(O)O)[C@@H](O)C(=O)[*:2]].[bAla].[O=C(CSCCN[*:1])[*:2]].D.D.D.I.[am]}$$$$V2.0),Fold reduced potency for NAA10 compared with NAA80,88 fold
